Results taken from PubChem BioAssay.
Calls of active or inactive are those of the source.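 How the source made its calls, unless noted: active means visually confirmed hit in the image check and inhibition above 20%; inconclusive means visually confirmed hit but inhibition not above 20%; inactive means no visual hit in the image check.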

Key:
[1] = inhibitors of TNFa-induced NFkB p65 translocation, primary screen, imaging, HUVEC, MLSMR starter and 10KST1 sets (AID 438;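 active means inhibition above 20% together with a positive visual image hit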;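 further: compound added about 3h40 before a 20 min TNFalpha stimulation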;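 on inhibition: signal is the nuclear over cytoplasmic p65 intensity ratio per well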); conditions: HUVEC TNFa-induced p65 nuclear translocation; cell count: measured here: nuclei count (cytotoxicity indicator), at 2.08 µM; inhibition: at 2 µM, stronger effect = higher value, 0% TNFa-plus-vehicle, 100% no-TNFa wells
[2] = reduction of polyQ htt aggregates in cells – imaging, exon1htt(103Q)mCFP cells, high-content imaging, primary screen (AID 483;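 active means visual image review flags a hit and inhibition of aggregation exceeds 20%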;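 further: compound exposure lasted 3 days before fixation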;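 on nuclei count: percent of the per-plate median nuclei count of sample wells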); conditions: exon1htt(103Q)mCFP cell line, aggregate imaging, at 2 µM; inhibition of aggregation: stronger effect = higher value; nuclei count: measured here: cell count, toxicity
[3] = endothelial E-selectin expression blockers – imaging, HUVEC, immunofluorescence, MLSMR starter and 10KST1 sets, primary screen (AID 487); conditions: HUVEC TNFalpha-induced E-selectin immunofluorescence imaging, at 2 µM; inhibition: stronger effect = higher value; nuclei count: measured here: cell number, toxicity;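 on inhibition: signal is fraction of cell area covered by stained E-selectin grains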;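 on nuclei count: 100% = median nuclei count of all wells on the same plate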
[4] = biological target: Voltage-gated potassium channel subunit beta-2 (Rattus norvegicus) (UniProt P62483); experiment: inhibitors of rat Kvbeta2 reductase activity – biochemical, NADPH fluorescence, primary screen (AID 622;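 active means fluorescence slope higher than the sample average by over 3 SD, cut at about -0.22 in these data, passing the limit was not always enough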;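 further: slope of raw intensity against log time taken from 70 to 1610 s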); conditions: recombinant KvBeta, 4-cyanobenzaldehyde reduction, at 10 µM, stronger effect = higher value
[5] = biological target: Voltage-gated potassium channel subunit beta-2 (Rattus norvegicus) (UniProt P62483); experiment: enhancers of rat Kvbeta2 NADPH turnover – biochemical, NADPH fluorescence, primary screen (AID 623;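 active means NADPH fluorescence slope more negative than the mean of all samples by about 3 SD, 99.7% confidence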;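 further: fluorescence intensity change per second fitted from 20 to 320 s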); conditions: Recombinant KvBeta, NADPH fluorescence decrease slope, 10 min; at 10 µM; stronger effect = lower value
[6] = biological target: Muscarinic acetylcholine receptor M4 (Homo sapiens) (UniProt P08173); experiment: M4-linked GIRK flux change, two-sided – cell-based, HEK293 M4/GIRK, thallium flux, BTC-AM, M4 allosteric agonist project, primary screen (AID 625;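 active means fluorescence slope after compound addition differing from the mean of all tested samples at 99.7% confidence, mostly higher but some lower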;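 further: thallium influx through GIRK channels coupled to M4 in HEK293 cells with BTC-AM dye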); conditions: at 10 µM, actives lie on both sides
Summary of the method: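 Assay system: HEK293 cells with M4 receptor and GIRK channels / Controls: carbachol and DMSO controls / Schedule: 1 h dye loading, 2 min kinetic read / Technique: kinetic fluorescence with BTC-AM dye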

[7] = blockers of RIG-like receptor reporter activation – cell-based, Sendai virus stimulus, luciferase, 10K MLSCN set, TLR/RLR signaling modifier project, primary screen (AID 602276;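 active means inhibition at or above 50% at 10 µM; inactive means inhibition below 50%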;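 further: firefly luciferase from ISG56 promoter only with Renilla not read in this screen; 0% = Sendai virus plus DMSO and 100% = medium plus DMSO without virus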); conditions: HEK293 RL24 IRF3 luciferase reporter, at 10 µM, stronger effect = higher value
[8] = TLR3 IRF3 reporter activation blockers – cell-based, poly I:C stimulus, luciferase, 10K MLSCN set, primary screen (AID 602277;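 active means inhibition of the reporter signal at or above 50%; inactive means inhibition below 50%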); conditions: HEK293-TLR3 RL24 IRF3 luciferase reporter, at 10 µM, stronger effect = higher value

Voltage-gated potassium channel subunit beta-2 (Rattus norvegicus), sequence (P62483 whole entry, looked up): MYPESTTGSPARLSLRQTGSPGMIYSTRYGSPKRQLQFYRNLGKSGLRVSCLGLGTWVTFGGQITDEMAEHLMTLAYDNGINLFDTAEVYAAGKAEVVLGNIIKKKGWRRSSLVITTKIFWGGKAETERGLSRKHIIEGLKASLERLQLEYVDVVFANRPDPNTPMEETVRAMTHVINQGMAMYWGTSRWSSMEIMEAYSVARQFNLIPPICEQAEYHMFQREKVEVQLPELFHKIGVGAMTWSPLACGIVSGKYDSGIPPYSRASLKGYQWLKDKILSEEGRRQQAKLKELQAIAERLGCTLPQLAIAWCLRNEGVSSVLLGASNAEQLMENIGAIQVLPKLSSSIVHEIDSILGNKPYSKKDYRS
Muscarinic acetylcholine receptor M4 (Homo sapiens), sequence (P08173 whole entry, looked up): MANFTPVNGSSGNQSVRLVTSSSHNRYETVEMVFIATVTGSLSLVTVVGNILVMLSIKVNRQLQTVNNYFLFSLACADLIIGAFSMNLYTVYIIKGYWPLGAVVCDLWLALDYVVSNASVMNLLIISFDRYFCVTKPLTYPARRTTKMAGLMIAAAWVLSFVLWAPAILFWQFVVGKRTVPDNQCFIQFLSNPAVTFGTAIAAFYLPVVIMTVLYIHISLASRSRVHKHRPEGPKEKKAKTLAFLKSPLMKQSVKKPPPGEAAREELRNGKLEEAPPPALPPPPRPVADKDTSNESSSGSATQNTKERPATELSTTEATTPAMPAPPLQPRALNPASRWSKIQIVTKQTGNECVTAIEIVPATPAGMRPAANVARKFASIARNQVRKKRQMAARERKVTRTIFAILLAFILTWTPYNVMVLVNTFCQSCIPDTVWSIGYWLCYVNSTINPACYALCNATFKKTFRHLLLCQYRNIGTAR

SMILES | cell count [1] | inhibition [1] | inhibition of aggregation [2] | nuclei count [2] | inhibition [3] | nuclei count [3] | fluorescence slope [4] | NADPH fluorescence slope [5] | fluorescence slope [6] | inhibition [7] | inhibition [8]
Cc1cccc(-c2noc(CCC(=O)Nc3ccccc3)n2)c1 | 430 | 9.5% (inactive) | 7.6% (inactive) | 92.6% | 68.5% (inactive) | 140% | -0.289 (inactive) | -2.3e-05 (inactive) | 0.00559 (inactive) | -7.26% (inactive) | -4.8% (inactive)
N#Cc1c(NC(=O)COC(=O)C2CC3C=CC2C3)oc(-c2ccccc2)c1-c1ccccc1 (centres undefined) | 282 | 18.4% (inactive) | -7.7% (inactive) | 95.7% | -44.1% (inactive) | 94.6% | -0.399 (inactive) | -0.000409 (inactive) | 0.00531 (inactive) | -1.94% (inactive) | 99% (active)
Cc1cc(NCCCn2ccnc2)n2c(nc3ccccc32)c1C#N | 276 | -23.5% (inactive) | 17.7% (inactive) | 70.2% | 16.6% (inactive) | 80.2% | -0.501 (inactive) | 2e-06 (inactive) | 0.00606 (inactive) | -6.75% (inactive) | -0.197% (inactive)
COC(=O)c1cc(NC(=O)C2CC=CCC2C(=O)O)cc(C(=O)OC)c1 (centres undefined) | 800 | -6.9% (inactive) | -7.4% (inactive) | 108% | 5.2% (inactive) | 97.7% | -0.536 (inactive) | -4.3e-05 (inactive) | 0.00439 (inactive) | 9.55% (inactive) | 7.94% (inactive)
COC(=O)c1ccc(CSc2ncnc3c2nnn3-c2ccc(OC)cc2)o1 | 444 | 3.3% (inactive) | -13.1% (inactive) | 95% | -43.8% (inactive) | 113% | -0.577 (inactive) | -2.7e-05 (inactive) | 0.00411 (inactive) | 1.55% (inactive) | -32.3% (inactive)
CCn1cc(C(=O)NCC2COc3ccccc3O2)c2cc(OC)c(OC)cc2c1=O (centres undefined) | 481 | -29.9% (inactive) | -6.2% (inactive) | 101% | -124% (inactive) | 116% | -0.481 (inactive) | -6.7e-05 (inactive) | 0.00554 (inactive) | 11.8% (inactive) | -1.62% (inactive)
COc1cc(-c2nnc(SCC(=O)c3ccc(C)cc3)o2)cc(OC)c1OC | 378 | 1.7% (inactive) | -8.1% (inactive) | 87.7% | 28.9% (inactive) | 83.6% | -0.607 (inactive) | 2.5e-05 (inactive) | 0.00366 (inactive) | -8.63% (inactive) | -7.77% (inactive)
CCOc1cc(C(=O)N2CCN(c3ccccc3)CC2)cc(OCC)c1OCC | 284 | 14.5% (inactive) | 39.7% (active) | 88.2% | 11.1% (inactive) | 90.3% | -0.559 (inactive) | -2.8e-05 (inactive) | 0.00369 (inactive) | 12.4% (inactive) | 15.3% (inactive)
COc1ccccc1OCc1ccc(C(=O)OCC2CCCO2)o1 (centres undefined) | 640 | -5% (inactive) | -10.7% (inactive) | 73.2% | 0.1% (inactive) | 113% | -0.503 (inactive) | -0.000334 (inactive) | 0.00535 (inactive) | -10.8% (inactive) | -24.7% (inactive)
CCN(CC)C(=O)c1ccc(NS(=O)(=O)c2ccccc2)cc1 | 444 | 0.9% (inactive) | -9.8% (inactive) | 112% | -22.4% (inactive) | 117% | -0.478 (inactive) | -0.000282 (inactive) | 0.0035 (inactive) | -7.99% (inactive) | -12.2% (inactive)
CCN1CCN(Cc2ccccc2NC(=O)Nc2ccc(C)cc2)CC1 | 258 | -3.1% (inactive) | 21.9% (inactive) | 41.1% | -23.4% (inactive) | 94% | -0.487 (inactive) | -6.3e-07 (inactive) | 0.00496 (inactive) | -27.3% (inactive) | -69.1% (inactive)
CCOC(=O)C1=C(c2ccccc2)Nc2nc(C)nn2C1c1cccc(OC)c1OC (centres undefined) | 613 | 1.7% (inactive) | -13.2% (inactive) | 111% | -152% (inactive) | 149% | -0.508 (inactive) | -0.000215 (inactive) | 0.00365 (inactive) | 5.33% (inactive) | 15.1% (inactive)
O=C(NC12CC3CC(CC(C3)C1)C2)C1CCCN1C(=O)NC1CCCCC1 (centres undefined) | 559 | -1.3% (inactive) | 15.8% (inactive) | 96.2% | -17.6% (inactive) | 110% | -0.284 (inactive) | -3.2e-05 (inactive) | 0.00682 (inactive) | -2.83% (inactive) | 28.4% (inactive)
CCNCCNC(=O)c1c(O)c2ccccc2n(CC)c1=O | 289 | -1.4% (inactive) | -5.8% (inactive) | 60.8% | 29.6% (inactive) | 99.7% | -0.539 (inactive) | -4.3e-05 (inactive) | 0.0077 (inactive) | 10% (inactive) | 13.5% (inactive)
